Results: ChEMBL document CHEMBL5058577, “EUbOPEN Chemogenomics Library 2 (Multiplex)” (2022)

Test system: Fibroblast
Assay: Multiplex assay against human fibroblast
Type: toxicity, cell-based
Method in brief: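 Cells stained live at seeding with Hoechst33342, BioTracker Green Microtubule Cytoskeleton Dye, MitoTracker Red and Annexin V Alexa Fluor 680 were imaged on a CQ1 microscope at 37°C and 5% CO2 after compound addition. Their classification by CellPathfinder machine-learning gating ran from Hoechst high-intensity objects versus normal cells, to healthy, pyknosed or fragmented nuclei among normal cells, to mitotic or apoptotic among pyknosed cells. Tubulin, mitochondrial-mass and membrane-permeability phenotypes are per cents of healthy-nucleus cells.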

[1] = 12 h, 1 µM, compound concentration 1 uM, replicate 1
[2] = 12 h, 1 µM, compound concentration 1 uM, replicate 2
[3] = 12 h, 10 µM, compound concentration 10 uM, replicate 1
[4] = 12 h, 10 µM, compound concentration 10 uM, replicate 2
[5] = 24 h, 1 µM, compound concentration 1 uM, replicate 1
[6] = 24 h, 1 µM, compound concentration 1 uM, replicate 2
[7] = 24 h, 10 µM, compound concentration 10 uM, replicate 1
[8] = 24 h, 10 µM, compound concentration 10 uM, replicate 2
[9] = 48 h, 1 µM, compound concentration 1 uM, replicate 1
[10] = 48 h, 1 µM, compound concentration 1 uM, replicate 2
[11] = 48 h, 10 µM, compound concentration 10 uM, replicate 1
[12] = 48 h, 10 µM, compound concentration 10 uM, replicate 2

NCCc1cn(S(=O)(=O)c2c(Cl)nc3sccn23)c2ccccc12.O=C(O)C(=O)O
Population Apoptotic (%) [1]: 45%
Population Fragmented Nuclei (%) [1]: 20%
Population Healthy Nuclei (%) [1]: 65%
Population Hoechst High Intensity Objects (%) [1]: 4%
Population Membrane Permeable-Phenotype (%) [1]: 0%
Population Mitochondria Different-Phenotype (%) [1]: 5%
Population Mitotic Cells (%) [1]: 55%
Population Normal (%) [1]: 95%
Population Pyknosed Nuclei (%) [1]: 14%
Population Tubulin-Different-Phenotype (%) [1]: 40%
Total Cell Count [1]: 146
Population Fragmented Nuclei (%) [2]: 34%
Population Healthy Nuclei (%) [2]: 37%
Population Hoechst High Intensity Objects (%) [2]: 3%
Population Membrane Permeable-Phenotype (%) [2]: 13%
Population Mitochondria Different-Phenotype (%) [2]: 8%
Population Mitotic Cells (%) [2]: 54%
Population Normal (%) [2]: 96%
Population Pyknosed Nuclei (%) [2]: 28%
Population Tubulin-Different-Phenotype (%) [2]: 62%
Total Cell Count [2]: 170
Population Apoptotic (%) [3]: 78%
Population Fragmented Nuclei (%) [3]: 20%
Population Healthy Nuclei (%) [3]: 56%
Population Hoechst High Intensity Objects (%) [3]: 6%
Population Membrane Permeable-Phenotype (%) [3]: 0%
Population Mitochondria Different-Phenotype (%) [3]: 40%
Population Mitotic Cells (%) [3]: 21%
Population Normal (%) [3]: 93%
Population Pyknosed Nuclei (%) [3]: 22%
Population Tubulin-Different-Phenotype (%) [3]: 90%
Total Cell Count [3]: 177
Population Apoptotic (%) [4]: 57%
Population Fragmented Nuclei (%) [4]: 24%
Population Healthy Nuclei (%) [4]: 44%
Population Membrane Permeable-Phenotype (%) [4]: 5%
Population Mitochondria Different-Phenotype (%) [4]: 34%
Population Mitotic Cells (%) [4]: 42%
Population Pyknosed Nuclei (%) [4]: 30%
Population Tubulin-Different-Phenotype (%) [4]: 89%
Total Cell Count [4]: 219
Population Apoptotic (%) [5]: 50%
Population Fragmented Nuclei (%) [5]: 21%
Population Healthy Nuclei (%) [5]: 64%
Population Hoechst High Intensity Objects (%) [5]: 3%
Population Membrane Permeable-Phenotype (%) [5]: 0%
Population Mitochondria Different-Phenotype (%) [5]: 13%
Population Mitotic Cells (%) [5]: 50%
Population Normal (%) [5]: 96%
Population Pyknosed Nuclei (%) [5]: 13%
Population Tubulin-Different-Phenotype (%) [5]: 42%
Total Cell Count [5]: 156
Population Apoptotic (%) [6]: 46%
Population Fragmented Nuclei (%) [6]: 35%
Population Healthy Nuclei (%) [6]: 44%
Population Hoechst High Intensity Objects (%) [6]: 4%
Population Membrane Permeable-Phenotype (%) [6]: 18%
Population Mitochondria Different-Phenotype (%) [6]: 11%
Population Mitotic Cells (%) [6]: 53%
Population Normal (%) [6]: 95%
Population Pyknosed Nuclei (%) [6]: 20%
Population Tubulin-Different-Phenotype (%) [6]: 70%
Total Cell Count [6]: 166
Population Apoptotic (%) [7]: 77%
Population Fragmented Nuclei (%) [7]: 22%
Population Healthy Nuclei (%) [7]: 62%
Population Hoechst High Intensity Objects (%) [7]: 3%
Population Membrane Permeable-Phenotype (%) [7]: 0%
Population Mitochondria Different-Phenotype (%) [7]: 58%
Population Mitotic Cells (%) [7]: 22%
Population Normal (%) [7]: 96%
Population Pyknosed Nuclei (%) [7]: 14%
Population Tubulin-Different-Phenotype (%) [7]: 89%
Total Cell Count [7]: 193
Population Apoptotic (%) [8]: 72%
Population Fragmented Nuclei (%) [8]: 30%
Population Healthy Nuclei (%) [8]: 51%
Population Hoechst High Intensity Objects (%) [8]: 7%
Population Membrane Permeable-Phenotype (%) [8]: 5%
Population Mitochondria Different-Phenotype (%) [8]: 32%
Population Mitotic Cells (%) [8]: 27%
Population Normal (%) [8]: 92%
Population Pyknosed Nuclei (%) [8]: 18%
Population Tubulin-Different-Phenotype (%) [8]: 81%
Total Cell Count [8]: 237
Population Apoptotic (%) [9]: 50%
Population Fragmented Nuclei (%) [9]: 27%
Population Healthy Nuclei (%) [9]: 63%
Population Hoechst High Intensity Objects (%) [9]: 4%
Population Membrane Permeable-Phenotype (%) [9]: 2%
Population Mitochondria Different-Phenotype (%) [9]: 3%
Population Mitotic Cells (%) [9]: 50%
Population Normal (%) [9]: 95%
Population Pyknosed Nuclei (%) [9]: 9%
Population Tubulin-Different-Phenotype (%) [9]: 46%
Total Cell Count [9]: 177
Population Apoptotic (%) [10]: 54%
Population Fragmented Nuclei (%) [10]: 38%
Population Healthy Nuclei (%) [10]: 47%
Population Hoechst High Intensity Objects (%) [10]: 6%
Population Membrane Permeable-Phenotype (%) [10]: 9%
Population Mitochondria Different-Phenotype (%) [10]: 17%
Population Mitotic Cells (%) [10]: 45%
Population Normal (%) [10]: 93%
Population Pyknosed Nuclei (%) [10]: 14%
Population Tubulin-Different-Phenotype (%) [10]: 58%
Total Cell Count [10]: 166
Population Apoptotic (%) [11]: 85%
Population Fragmented Nuclei (%) [11]: 22%
Population Healthy Nuclei (%) [11]: 65%
Population Hoechst High Intensity Objects (%) [11]: 7%
Population Membrane Permeable-Phenotype (%) [11]: 0%
Population Mitochondria Different-Phenotype (%) [11]: 43%
Population Mitotic Cells (%) [11]: 14%
Population Normal (%) [11]: 92%
Population Pyknosed Nuclei (%) [11]: 12%
Population Tubulin-Different-Phenotype (%) [11]: 92%
Total Cell Count [11]: 189
Population Apoptotic (%) [12]: 75%
Population Fragmented Nuclei (%) [12]: 31%
Population Healthy Nuclei (%) [12]: 59%
Population Hoechst High Intensity Objects (%) [12]: 3%
Population Membrane Permeable-Phenotype (%) [12]: 3%
Population Mitochondria Different-Phenotype (%) [12]: 24%
Population Mitotic Cells (%) [12]: 25%
Population Normal (%) [12]: 96%
Population Pyknosed Nuclei (%) [12]: 8%
Population Tubulin-Different-Phenotype (%) [12]: 74%
Total Cell Count [12]: 241
